Assay results from the M2OR odorant receptor database.

Assays:
Conditions in all cases: stereoisomer not certain
OR51A4 (Homo sapiens) = OR51A4 (Homo sapiens) (UniProt Q8NGJ6)
Method in brief: (§1)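 Assay methods differ from source to source, frequently being transient luciferase assays in mammalian cell lines. For each receptor–molecule pair, the label responsive (active) applies when the original authors judged the measured signal statistically different from baseline, and non-responsive (inactive) applies otherwise.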

OR51A7 (Homo sapiens) = OR51A7 (Homo sapiens) (UniProt Q8NH64)
Method in brief: as §1

OR51B2 (Homo sapiens) = OR51B2 (Homo sapiens) (UniProt Q9Y5P1)
Method in brief: as §1

OR51B4 (Homo sapiens) = OR51B4 (Homo sapiens) (UniProt Q9Y5P0)
Method in brief: as §1

OR51B5 (Homo sapiens) = biological target: T1, OR51B5 (Homo sapiens) (UniProt Q9H339)
T1 sequence (whole entry): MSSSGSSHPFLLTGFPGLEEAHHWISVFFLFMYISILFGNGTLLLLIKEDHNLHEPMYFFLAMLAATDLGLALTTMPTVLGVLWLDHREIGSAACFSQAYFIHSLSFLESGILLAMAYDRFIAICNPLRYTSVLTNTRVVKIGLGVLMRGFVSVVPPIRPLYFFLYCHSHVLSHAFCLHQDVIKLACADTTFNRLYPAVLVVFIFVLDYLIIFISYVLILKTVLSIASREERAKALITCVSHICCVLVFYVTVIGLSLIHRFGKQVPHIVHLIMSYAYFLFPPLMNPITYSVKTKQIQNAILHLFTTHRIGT
Method in brief: as §1

OR51B6 (Homo sapiens) = OR51B6 (Homo sapiens) (UniProt Q9H340)
Method in brief: as §1

OR51D1 (Homo sapiens) = OR51D1 (Homo sapiens) (UniProt Q8NGF3)
Method in brief: as §1

OR51E2 (Homo sapiens) = biological target: T2, OR51E2 (Homo sapiens) (UniProt Q9H255)
T2 sequence (whole entry): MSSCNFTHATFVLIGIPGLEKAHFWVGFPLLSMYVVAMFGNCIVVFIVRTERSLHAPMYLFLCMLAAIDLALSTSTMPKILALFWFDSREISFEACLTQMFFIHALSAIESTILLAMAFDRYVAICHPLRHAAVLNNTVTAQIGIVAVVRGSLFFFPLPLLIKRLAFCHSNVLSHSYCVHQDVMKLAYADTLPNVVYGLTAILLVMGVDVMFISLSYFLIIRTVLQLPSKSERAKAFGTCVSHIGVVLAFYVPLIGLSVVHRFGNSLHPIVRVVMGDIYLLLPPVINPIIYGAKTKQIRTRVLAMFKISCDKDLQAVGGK
Method in brief: as §1

OR51E1 (Homo sapiens) [1] = biological target: T3, OR51E1 (Homo sapiens) (UniProt Q8TCB6)
T3 sequence (whole entry): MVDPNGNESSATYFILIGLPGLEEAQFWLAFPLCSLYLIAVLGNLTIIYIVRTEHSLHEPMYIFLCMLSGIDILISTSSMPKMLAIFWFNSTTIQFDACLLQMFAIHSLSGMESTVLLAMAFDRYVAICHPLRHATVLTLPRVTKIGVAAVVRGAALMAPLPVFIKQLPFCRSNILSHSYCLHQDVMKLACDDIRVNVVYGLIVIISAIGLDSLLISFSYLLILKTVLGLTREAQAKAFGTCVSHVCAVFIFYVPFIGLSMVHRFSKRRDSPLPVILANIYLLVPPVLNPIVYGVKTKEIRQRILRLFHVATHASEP
Method in brief: as §1

OR51E1 (Homo sapiens) [2] = biological target: OR51E1 (Homo sapiens) (UniProt Q8TCB6); remark: listed apart in the source
Method in brief: as §1
Target sequence in this assay (Q8TCB6 whole entry): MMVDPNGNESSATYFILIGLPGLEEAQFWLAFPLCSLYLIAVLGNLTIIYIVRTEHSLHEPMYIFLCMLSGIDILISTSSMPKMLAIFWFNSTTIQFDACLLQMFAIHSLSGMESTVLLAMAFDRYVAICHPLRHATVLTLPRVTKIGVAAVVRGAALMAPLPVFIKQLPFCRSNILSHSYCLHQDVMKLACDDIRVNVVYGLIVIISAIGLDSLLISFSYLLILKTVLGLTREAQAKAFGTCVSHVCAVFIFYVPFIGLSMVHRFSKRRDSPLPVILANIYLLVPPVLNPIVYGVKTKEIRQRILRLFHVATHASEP

Measured: odorant receptor agonist call

Sequence of OR51A7 (Homo sapiens) (Q8NH64 whole entry): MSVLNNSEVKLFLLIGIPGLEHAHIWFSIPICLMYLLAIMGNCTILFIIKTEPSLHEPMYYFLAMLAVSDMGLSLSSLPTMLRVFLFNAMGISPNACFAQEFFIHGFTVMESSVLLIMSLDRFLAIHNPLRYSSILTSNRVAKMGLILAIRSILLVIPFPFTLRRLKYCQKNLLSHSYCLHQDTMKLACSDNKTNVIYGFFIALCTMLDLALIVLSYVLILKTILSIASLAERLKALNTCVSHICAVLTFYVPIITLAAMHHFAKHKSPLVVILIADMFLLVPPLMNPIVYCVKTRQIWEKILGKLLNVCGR
Sequence of OR51B6 (Homo sapiens) (Q9H340 whole entry): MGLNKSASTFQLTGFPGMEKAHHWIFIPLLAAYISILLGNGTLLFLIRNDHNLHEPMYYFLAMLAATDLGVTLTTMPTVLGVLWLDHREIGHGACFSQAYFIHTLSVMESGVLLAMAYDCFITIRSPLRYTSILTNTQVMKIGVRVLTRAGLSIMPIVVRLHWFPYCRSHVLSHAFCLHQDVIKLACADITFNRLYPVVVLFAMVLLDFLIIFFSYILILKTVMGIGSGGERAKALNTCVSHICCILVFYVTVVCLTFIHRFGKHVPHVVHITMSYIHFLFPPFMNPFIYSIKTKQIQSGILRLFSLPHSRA
Sequence of OR51B4 (Homo sapiens) (Q9Y5P0 whole entry): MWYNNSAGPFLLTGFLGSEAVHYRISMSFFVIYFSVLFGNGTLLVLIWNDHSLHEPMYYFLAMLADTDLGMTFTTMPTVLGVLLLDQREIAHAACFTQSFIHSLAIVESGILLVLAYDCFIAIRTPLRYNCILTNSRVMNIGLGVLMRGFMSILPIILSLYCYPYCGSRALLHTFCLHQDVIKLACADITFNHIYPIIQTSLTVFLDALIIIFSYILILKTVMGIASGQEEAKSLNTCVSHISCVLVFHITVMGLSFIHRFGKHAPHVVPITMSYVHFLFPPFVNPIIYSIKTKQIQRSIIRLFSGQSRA
Sequence of OR51D1 (Homo sapiens) (Q8NGF3 whole entry): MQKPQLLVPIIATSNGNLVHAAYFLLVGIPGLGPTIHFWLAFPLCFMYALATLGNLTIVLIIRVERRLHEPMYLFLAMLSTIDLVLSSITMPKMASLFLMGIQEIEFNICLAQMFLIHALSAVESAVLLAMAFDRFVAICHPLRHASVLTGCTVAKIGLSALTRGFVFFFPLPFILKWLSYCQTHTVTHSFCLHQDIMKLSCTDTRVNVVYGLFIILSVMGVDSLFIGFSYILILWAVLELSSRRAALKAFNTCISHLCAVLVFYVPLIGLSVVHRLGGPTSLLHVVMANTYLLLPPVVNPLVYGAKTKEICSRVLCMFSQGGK
Sequence of OR51A4 (Homo sapiens) (Q8NGJ6 whole entry): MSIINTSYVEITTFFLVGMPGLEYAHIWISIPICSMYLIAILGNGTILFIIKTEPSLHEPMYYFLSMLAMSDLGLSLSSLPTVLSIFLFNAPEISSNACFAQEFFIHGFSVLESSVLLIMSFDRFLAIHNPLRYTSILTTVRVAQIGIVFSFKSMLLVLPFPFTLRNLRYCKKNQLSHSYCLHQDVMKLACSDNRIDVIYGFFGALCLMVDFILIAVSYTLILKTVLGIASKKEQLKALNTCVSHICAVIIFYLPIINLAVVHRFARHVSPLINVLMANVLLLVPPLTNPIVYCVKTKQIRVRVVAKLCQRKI
Sequence of OR51B2 (Homo sapiens) (Q9Y5P1 whole entry): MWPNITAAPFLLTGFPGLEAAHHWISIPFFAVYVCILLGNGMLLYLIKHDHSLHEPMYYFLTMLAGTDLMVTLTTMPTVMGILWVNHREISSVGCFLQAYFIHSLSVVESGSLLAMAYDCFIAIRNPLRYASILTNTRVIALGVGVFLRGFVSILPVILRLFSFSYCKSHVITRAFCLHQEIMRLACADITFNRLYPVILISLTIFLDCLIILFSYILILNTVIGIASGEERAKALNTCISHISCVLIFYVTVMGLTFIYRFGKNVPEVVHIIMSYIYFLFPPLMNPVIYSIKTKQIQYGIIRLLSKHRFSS

Cc1c([N+](=O)[O-])c(C)c([N+](=O)[O-])c(C(C)(C)C)c1[N+](=O)[O-]
inactive: OR51A4 (Homo sapiens) | OR51A7 (Homo sapiens) | OR51B2 (Homo sapiens) | OR51B4 (Homo sapiens) | OR51B5 (Homo sapiens) | OR51B6 (Homo sapiens) | OR51D1 (Homo sapiens) | OR51E2 (Homo sapiens)

CCC1CCC(=O)O1 (stereo unspecified)
inactive: OR51E1 (Homo sapiens) [1] | OR51E2 (Homo sapiens)

C=CCOC(=O)Cc1ccccc1
inactive: OR51A4 (Homo sapiens) | OR51A7 (Homo sapiens) | OR51B2 (Homo sapiens) | OR51B4 (Homo sapiens) | OR51B5 (Homo sapiens) | OR51B6 (Homo sapiens) | OR51D1 (Homo sapiens) | OR51E1 (Homo sapiens) [2] | OR51E1 (Homo sapiens) [1] | OR51E2 (Homo sapiens)

O=c1cc(O)c2ccccc2o1
inactive: OR51E1 (Homo sapiens) [1] | OR51E2 (Homo sapiens)

C=CCc1ccccc1
inactive: OR51E1 (Homo sapiens) [1] | OR51E2 (Homo sapiens)

Cc1cccc(C)c1
inactive: OR51B5 (Homo sapiens)

COc1ccc(C=O)cc1
inactive: OR51B5 (Homo sapiens)
